From ChEMBL document CHEMBL1135704, “Design, synthesis, and evaluation of novel 2-substituted 3-hydroxypyridin-4-ones: structure-activity investigation of metalloenzyme inhibition by iron chelators” (J Med Chem, 2002)

How the values were obtained:
[1] = Inhibitory activity against 5-lipoxygenase, by using soybean lipoxygenase spectrophotometric assay; set-up: concentration or dose not given beside the values; details: concentration not given here
Summary of the method: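 Soybean lipoxygenase (10 000 units/mL stock in 0.2 M borate pH 9.0; final 500 units per 3.0 mL) preincubated 30 min at room temperature with chelator at 110 µM iron-binding equivalents or diluent; reaction started with linoleic acid in borate buffer. Linoleic hydroperoxide formation followed at 234 nm (ε 23600 M-1 cm-1); rate versus control gives % inhibition.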

[2] = Partition coefficient (logP); assay type: physicochemical; details: octanol/water
Summary of the method: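 Distribution coefficient D7.4 between 1-octanol and 50 mM MOPS pH 7.4 (mutually saturated). Ligand in aqueous phase at 0.5–1.5 absorbance near 280 nm; octanol added in aliquots, aqueous UV absorbance monitored continuously to equilibrium after each. D = [(A0−A1)/A1]·(Vw/Vo) per addition.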

[3] = species on record: Rattus norvegicus; assay: The compound was tested for % iron mobilization in Fe-Ferritin Loaded Rat model; assay type: functional
Summary of the method: (§1)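 One hour later chelator given orally at 450 µmol/kg (controls: equal volume water); individual metabolic cages, food returned 1 h post-dose. Killed 24 h after labelling; liver and GI tract with contents and feces gamma-counted. Mean ± SD, n = 5.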

[4] = tested on: Rattus norvegicus; assay: The compound was tested in vivo for Iron Mobilization efficacy in Fe-Ferritin Loaded Rat model; assay type: functional; summary of the method: as §1

SMILES: Cc1cc(=O)c(O)c(CNC(=O)C(C)C)n1C
- inhibition [1]: 21%
- logP [2]: -0.35

SMILES: CC(=O)NCCC(=O)NCc1c(O)c(=O)cc(C)n1C
- Mobilization [3]: 9.7%
- Efficacy [4]: 5.9%
- inhibition [1]: 3.8%
- logP [2]: -1.7

SMILES: CCCCCCn1ccc(=O)c(O)c1C
- inhibition [1]: 93.2%

SMILES: CCc1c(O)c(=O)ccn1C
- inhibition [1]: 48.5%
- logP [2]: -0.21

SMILES: CCCc1c(O)c(=O)cc(C)n1C
- inhibition [1]: 30%
- logP [2]: 0.4

SMILES: CCCNC(=O)CCC(=O)NCc1c(O)c(=O)cc(C)n1C
- Mobilization [3]: 23.3%
- Efficacy [4]: 19.4%
- inhibition [1]: 2.1%
- logP [2]: -0.701

SMILES: CCC(=O)NCc1c(O)c(=O)cc(C)n1C
- inhibition [1]: 13.5%
- logP [2]: -0.72

SMILES: CCCCCCCCn1ccc(=O)c(O)c1C
- inhibition [1]: 98.7%

SMILES: CC(=O)NCc1c(O)c(=O)cc(C)n1C
- inhibition [1]: 18.5%

SMILES: Cc1c(O)c(=O)ccn1C [DEFERIPRONE]
- Mobilization [3]: 13.4%
- Efficacy [4]: 9.5%
- inhibition [1]: 39.4%

SMILES: CCCCCn1ccc(=O)c(O)c1C
- inhibition [1]: 90%

SMILES: Cn1ccc(=O)c(O)c1
- inhibition [1]: 59.4%
- logP [2]: -0.6

SMILES: CCn1ccc(=O)c(O)c1C
- inhibition [1]: 58.4%

SMILES: CCCCn1ccc(=O)c(O)c1C
- inhibition [1]: 80%

SMILES: CCCCc1c(O)c(=O)cc(C)n1C
- inhibition [1]: 29.6%
- logP [2]: 0.9

SMILES: COCc1c(O)c(=O)cc(C)n1C
- inhibition [1]: 14.8%
- logP [2]: -0.41
